Values after ≈ are worked out from the molar mass of the structure shown.
Assays:
Type in all cases: functional
Campylobacter jejuni [1] = experiment: Antibacterial activity against Campylobacter jejuni isolate P338 harboring blaOXA-61::cat gene by NCCLS agar doubling dilution method
Summary of the method: (§1)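 Agar doubling dilution MICs (NCCLS/CLSI Campylobacter Working Group method) against Cj0299-inactivated mutants. Mutants were made by transforming the C. jejuni isolate with pCI and selecting on Mueller-Hinton agar with 10 μg/ml chloramphenicol for 3–5 days. Chromosomal insertion was confirmed by PCR with Cj0299 and cat primers.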

Campylobacter jejuni [2] = experiment: Antibacterial activity against bla gene-positive and nitrocefin reaction-positive beta-lactamase harboring Campylobacter jejuni isolate P285 by NCCLS agar doubling dilution method
Summary of the method: (§2)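 MICs by agar doubling dilution per the NCCLS (now CLSI) Campylobacter Working Group method. Isolates came from UK chicken flocks (feces, ceca or farm environment), 2000–2006. C. jejuni NCTC 11168 and C. coli NCTC 11366 served as control strains. The ampicillin resistance cutoff was 8 μg/ml; BSAC/CLSI Enterobacteriaceae guidelines were used for other agents.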

Campylobacter coli [3] = experiment: Antibacterial activity against Campylobacter coli by NCCLS agar doubling dilution method
Summary of the method: (§3)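 MICs by agar doubling dilution following the NCCLS (CLSI) Campylobacter Working Group procedure, applied to ampicillin- and amoxicillin-resistant isolates from UK chicken flocks (2000–2006). C. jejuni NCTC 11168 and C. coli NCTC 11366 served as control strains. Resistance was called at an ampicillin cutoff of 8 μg/ml. Other agents were judged against Enterobacteriaceae guidelines (BSAC, CLSI).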

Campylobacter jejuni [4] = experiment: Antibacterial activity against bla gene-positive and nitrocefin reaction-negative beta-lactamase harboring Campylobacter jejuni NCTC 11168 by NCCLS agar doubling dilution method
Summary of the method: (§4)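 MICs of β-lactams by agar doubling dilution following the NCCLS (CLSI) Campylobacter Working Group procedure, with C. jejuni NCTC 11168 and C. coli NCTC 11366 as controls. Isolates were from UK poultry flocks. β-Lactamase status was set by Cj0299 PCR (281-bp amplimer) and by a nitrocefin colour change of sonicated lysate within 5 min, or within 30 min on repeat.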

Campylobacter jejuni [5] = experiment: Antibacterial activity against bla gene-positive and nitrocefin reaction-positive beta-lactamase harboring Campylobacter jejuni isolate P286 by NCCLS agar doubling dilution method; summary of the method: as §2
Campylobacter jejuni [6] = experiment: Antibacterial activity against bla gene-positive and nitrocefin reaction-positive beta-lactamase harboring Campylobacter jejuni isolate P1093 by NCCLS agar doubling dilution method; summary of the method: as §4
Campylobacter jejuni [7] = experiment: Antibacterial activity against bla gene-positive and nitrocefin reaction-positive beta-lactamase harboring Campylobacter jejuni isolate P305 by NCCLS agar doubling dilution method; summary of the method: as §2
Campylobacter jejuni [8] = experiment: Antibacterial activity against bla gene-negative and nitrocefin reaction-positive beta-lactamase harboring Campylobacter jejuni isolate P854 by NCCLS agar doubling dilution method; summary of the method: as §4
Campylobacter jejuni [9] = experiment: Antibacterial activity against Campylobacter jejuni by NCCLS agar doubling dilution method; summary of the method: as §3
Campylobacter jejuni [10] = experiment: Antibacterial activity against Campylobacter jejuni isolate P270 harboring blaOXA-61::cat gene by NCCLS agar doubling dilution method
Campylobacter jejuni [11] = experiment: Antibacterial activity against bla gene-positive and nitrocefin reaction-positive beta-lactamase harboring Campylobacter jejuni isolate P1618 by NCCLS agar doubling dilution method; summary of the method: as §4
Campylobacter jejuni [12] = experiment: Antibacterial activity against bla gene-positive and nitrocefin reaction-negative beta-lactamase harboring Campylobacter jejuni isolate P1699 by NCCLS agar doubling dilution method; summary of the method: as §4
Campylobacter jejuni [13] = experiment: Antibacterial activity against bla gene-negative and nitrocefin reaction-negative beta-lactamase harboring Campylobacter jejuni isolate P850 by NCCLS agar doubling dilution method; summary of the method: as §4
Campylobacter jejuni [14] = experiment: Antibacterial activity against bla gene-negative and nitrocefin reaction-negative beta-lactamase harboring Campylobacter jejuni isolate P835 by NCCLS agar doubling dilution method; summary of the method: as §4
Campylobacter coli [15] = experiment: Antibacterial activity against bla gene-positive and nitrocefin reaction-positive beta-lactamase harboring Campylobacter coli isolate P321 by NCCLS agar doubling dilution method; summary of the method: as §4
Campylobacter jejuni [16] = experiment: Antibacterial activity against bla gene-positive and nitrocefin reaction-positive beta-lactamase harboring Campylobacter jejuni isolate P316 by NCCLS agar doubling dilution method; summary of the method: as §2
Campylobacter coli [17] = experiment: Antibacterial activity against bla-positive and beta-lactamase-weakly positive Campylobacter coli isolate P1627 by NCCLS agar doubling dilution method; summary of the method: as §2
Campylobacter jejuni [18] = experiment: Antibacterial activity against bla gene-positive and nitrocefin reaction-positive beta-lactamase harboring Campylobacter jejuni isolate P1650 by NCCLS agar doubling dilution method; summary of the method: as §4
Campylobacter jejuni [19] = experiment: Antibacterial activity against bla gene-positive and nitrocefin reaction-positive beta-lactamase harboring Campylobacter jejuni isolate P1730 by NCCLS agar doubling dilution method; summary of the method: as §2
Campylobacter jejuni [20] = experiment: Antibacterial activity against bla gene-negative and nitrocefin reaction-positive beta-lactamase harboring Campylobacter jejuni isolate P843 by NCCLS agar doubling dilution method; summary of the method: as §4
Campylobacter jejuni [21] = experiment: Antibacterial activity against Campylobacter jejuni isolate P1093 harboring blaOXA-61::cat gene by NCCLS agar doubling dilution method; summary of the method: as §1
Campylobacter jejuni [22] = experiment: Antibacterial activity against bla gene-positive and nitrocefin reaction-positive beta-lactamase harboring Campylobacter jejuni isolate P338 by NCCLS agar doubling dilution method; summary of the method: as §2
Campylobacter jejuni [23] = experiment: Antibacterial activity against bla gene-negative and nitrocefin reaction-negative beta-lactamase harboring Campylobacter jejuni isolate P1962 by NCCLS agar doubling dilution method; summary of the method: as §4
Campylobacter jejuni [24] = experiment: Antibacterial activity against bla gene-positive and nitrocefin reaction-positive beta-lactamase harboring Campylobacter jejuni isolate P790 by NCCLS agar doubling dilution method; summary of the method: as §2
Campylobacter jejuni [25] = experiment: Antibacterial activity against bla gene-positive and nitrocefin reaction-negative beta-lactamase harboring Campylobacter jejuni isolate P1698 by NCCLS agar doubling dilution method; summary of the method: as §4
Campylobacter coli [26] = experiment: Antibacterial activity against bla gene-positive and nitrocefin reaction-positive beta-lactamase harboring Campylobacter coli isolate P1826 by NCCLS agar doubling dilution method; summary of the method: as §4

| SMILES | MIC (Campylobacter jejuni [2]) [µg/mL] | MIC50 (Campylobacter coli [3]) [µg/mL] | MIC90 (Campylobacter coli [3]) [µg/mL] | MIC (Campylobacter jejuni [4]) [µg/mL] | MIC (Campylobacter jejuni [5]) [µg/mL] | MIC (Campylobacter jejuni [7]) [µg/mL] | MIC (Campylobacter jejuni [8]) [µg/mL] | MIC50 (Campylobacter jejuni [9]) [µg/mL] | MIC90 (Campylobacter jejuni [9]) [µg/mL] | MIC (Campylobacter jejuni [11]) [µg/mL] | MIC (Campylobacter jejuni [12]) [µg/mL] | MIC (Campylobacter jejuni [13]) [µg/mL] | MIC (Campylobacter jejuni [14]) [µg/mL] | MIC (Campylobacter coli [15]) [µg/mL] | MIC (Campylobacter jejuni [16]) [µg/mL] | MIC (Campylobacter coli [17]) [µg/mL] | MIC (Campylobacter jejuni [18]) [µg/mL] | MIC (Campylobacter jejuni [19]) [µg/mL] | MIC (Campylobacter jejuni [20]) [µg/mL] | MIC (Campylobacter jejuni [22]) [µg/mL] | further results |
| --- | --- | --- | --- | --- | --- | --- | --- | --- | --- | --- | --- | --- | --- | --- | --- | --- | --- | --- | --- | --- | --- |
| CC1(C)S[C@@H]2[C@H](NC(=O)C(C(=O)O)c3ccccc3)C(=O)N2[C@H]1C(=O)O (stereo not given in full) [CARBENICILLIN] | 256 (≈ 677 µM) | 128 (≈ 338 µM) | 256 (≈ 677 µM) | 16 (≈ 42.3 µM) | 256 (≈ 677 µM) | > 256 | > 256 | 128 (≈ 338 µM) | 256 (≈ 677 µM) | 128 (≈ 338 µM) | 64 (≈ 169 µM) | 256 (≈ 677 µM) | 8 (≈ 21.1 µM) | 256 (≈ 677 µM) | 128 (≈ 338 µM) | 32 (≈ 84.6 µM) | 64 (≈ 169 µM) | 128 (≈ 338 µM) | < 16 | 128 (≈ 338 µM) | MIC (Campylobacter jejuni [1]): 8 µg/mL (≈ 21.1 µM); MIC (Campylobacter jejuni [6]): 256 µg/mL (≈ 677 µM); MIC (Campylobacter jejuni [10]): 4 µg/mL (≈ 10.6 µM); MIC (Campylobacter jejuni [21]): 16 µg/mL (≈ 42.3 µM); MIC (Campylobacter jejuni [23]): < 16 µg/mL; MIC (Campylobacter jejuni [24]): 256 µg/mL (≈ 677 µM); MIC (Campylobacter jejuni [25]): 32 µg/mL (≈ 84.6 µM); MIC (Campylobacter coli [26]): 128 µg/mL (≈ 338 µM) |
| CC1(C)S[C@@H]2[C@H](NC(=O)Cc3ccccc3)C(=O)N2[C@H]1C(=O)O [PENICILLIN G] | 128 (≈ 383 µM) | 128 (≈ 383 µM) | 128 (≈ 383 µM) | 8 (≈ 23.9 µM) | 128 (≈ 383 µM) | 128 (≈ 383 µM) | 256 (≈ 766 µM) | 64 (≈ 191 µM) | 256 (≈ 766 µM) | 64 (≈ 191 µM) | < 8 | 64 (≈ 191 µM) | 4 (≈ 12 µM) | 64 (≈ 191 µM) | 128 (≈ 383 µM) | 8 (≈ 23.9 µM) | 64 (≈ 191 µM) | 64 (≈ 191 µM) | 64 (≈ 191 µM) | 128 (≈ 383 µM) | MIC (Campylobacter jejuni [1]): 16 µg/mL (≈ 47.8 µM); MIC (Campylobacter jejuni [6]): 256 µg/mL (≈ 766 µM); MIC (Campylobacter jejuni [10]): 2 µg/mL (≈ 5.98 µM); MIC (Campylobacter jejuni [21]): 8 µg/mL (≈ 23.9 µM); MIC (Campylobacter jejuni [23]): 8 µg/mL (≈ 23.9 µM); MIC (Campylobacter jejuni [24]): 128 µg/mL (≈ 383 µM); MIC (Campylobacter jejuni [25]): < 8 µg/mL; MIC (Campylobacter coli [26]): 128 µg/mL (≈ 383 µM) |
| CC1(C)S[C@@H]2[C@H](NC(=O)[C@H](N)c3ccc(O)cc3)C(=O)N2[C@H]1C(=O)O [AMOXICILLIN] | 64 (≈ 175 µM) | 128 (≈ 350 µM) | > 128 | 4 (≈ 10.9 µM) | 64 (≈ 175 µM) | 64 (≈ 175 µM) | 128 (≈ 350 µM) | 64 (≈ 175 µM) | 128 (≈ 350 µM) | 64 (≈ 175 µM) | 64 (≈ 175 µM) | 1 (≈ 2.74 µM) | 0.25 (≈ 0.684 µM) | 64 (≈ 175 µM) | 32 (≈ 87.6 µM) | 8 (≈ 21.9 µM) | 64 (≈ 175 µM) | 64 (≈ 175 µM) | 64 (≈ 175 µM) | 64 (≈ 175 µM) | MIC (Campylobacter jejuni [6]): 64 µg/mL (≈ 175 µM); MIC (Campylobacter jejuni [23]): 2 µg/mL (≈ 5.47 µM); MIC (Campylobacter jejuni [24]): 64 µg/mL (≈ 175 µM); MIC (Campylobacter jejuni [25]): 128 µg/mL (≈ 350 µM); MIC (Campylobacter coli [26]): 128 µg/mL (≈ 350 µM) |
| Cn1nnnc1SCC1=C(C(=O)O)N2C(=O)[C@@H](NC(=O)[C@H](O)c3ccccc3)[C@H]2SC1 [CEFAMANDOLE] | – | > 256 | > 256 | – | – | – | – | > 256 | > 256 | – | – | – | – | – | – | – | – | – | – | – | – |
| CC1(C)S[C@@H]2[C@H](NC(=O)[C@H](C(=O)O)c3ccsc3)C(=O)N2[C@H]1C(=O)O [TICARCILLIN] | 64 (≈ 166 µM) | 64 (≈ 166 µM) | 128 (≈ 333 µM) | 2 (≈ 5.2 µM) | 64 (≈ 166 µM) | 128 (≈ 333 µM) | 128 (≈ 333 µM) | 64 (≈ 166 µM) | 128 (≈ 333 µM) | 64 (≈ 166 µM) | 128 (≈ 333 µM) | 128 (≈ 333 µM) | 4 (≈ 10.4 µM) | 64 (≈ 166 µM) | 64 (≈ 166 µM) | 64 (≈ 166 µM) | 64 (≈ 166 µM) | 32 (≈ 83.2 µM) | 128 (≈ 333 µM) | 64 (≈ 166 µM) | MIC (Campylobacter jejuni [1]): 4 µg/mL (≈ 10.4 µM); MIC (Campylobacter jejuni [6]): 32 µg/mL (≈ 83.2 µM); MIC (Campylobacter jejuni [10]): 2 µg/mL (≈ 5.2 µM); MIC (Campylobacter jejuni [21]): 8 µg/mL (≈ 20.8 µM); MIC (Campylobacter jejuni [23]): < 4 µg/mL; MIC (Campylobacter jejuni [24]): 128 µg/mL (≈ 333 µM); MIC (Campylobacter jejuni [25]): 64 µg/mL (≈ 166 µM) |
| CC(=O)OCC1=C(C(=O)O)N2C(=O)[C@@H](NC(=O)Cc3cccs3)[C@H]2SC1 [CEPHALOTHIN] | – | 256 (≈ 646 µM) | > 256 | – | – | – | – | > 256 | > 256 | – | – | – | – | – | – | – | – | – | – | – | – |
| C[C@H]1[C@H](NC(=O)/C(=N\OC(C)(C)C(=O)O)c2csc(N)n2)C(=O)N1S(=O)(=O)O [AZTREONAM] | > 128 | 64 (≈ 147 µM) | > 128 | 64 (≈ 147 µM) | > 128 | > 128 | 4 (≈ 9.19 µM) | 64 (≈ 147 µM) | > 128 | 64 (≈ 147 µM) | < 1 | > 32 | 128 (≈ 294 µM) | > 128 | > 128 | > 128 | 128 (≈ 294 µM) | 32 (≈ 73.5 µM) | > 128 | 128 (≈ 294 µM) | MIC (Campylobacter jejuni [23]): 4 µg/mL (≈ 9.19 µM); MIC (Campylobacter jejuni [24]): > 128 µg/mL; MIC (Campylobacter jejuni [25]): 128 µg/mL (≈ 294 µM); MIC (Campylobacter coli [26]): 32 µg/mL (≈ 73.5 µM) |
